Consider 13 molecules from PubChem BioAssay.

The nature of assay [1]: inhibitors of TNFa-induced NFkB p65 translocation, primary screen, imaging, HUVEC, MLSMR starter and 10KST1 sets (AID 438;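 active = inhibition above 20% together with a positive visual image hit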;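 note: compound added about 3h40 before a 20 min TNFalpha stimulation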;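 for inhibition: signal is the nuclear over cytoplasmic p65 intensity ratio per well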). As to conditions: HUVEC TNFa-induced p65 nuclear translocation; cell count: measured here: nuclei count (cytotoxicity indicator), at 2.08 µM; inhibition: at 2 µM, stronger effect = higher value, 0% TNFa-plus-vehicle, 100% no-TNFa wells.
A short description of assay [2]: reduction of polyQ htt aggregates in cells – imaging, exon1htt(103Q)mCFP cells, high-content imaging, primary screen (AID 483;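 active = visual image review flags a hit and inhibition of aggregation exceeds 20%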;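 note: compound exposure lasted 3 days before fixation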;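 for nuclei count: percent of the per-plate median nuclei count of sample wells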). The settings on record: exon1htt(103Q)mCFP cell line, aggregate imaging, at 2 µM; inhibition of aggregation: stronger effect = higher value; nuclei count: measured here: cell count, toxicity.
A short description of assay [3]: endothelial E-selectin expression blockers – imaging, HUVEC, immunofluorescence, MLSMR starter and 10KST1 sets, primary screen (AID 487;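 active = visually confirmed hit in the image check and inhibition above 20%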;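 for inhibition: signal is fraction of cell area covered by stained E-selectin grains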;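 for nuclei count: 100% = median nuclei count of all wells on the same plate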). The settings on record: HUVEC TNFalpha-induced E-selectin immunofluorescence imaging, at 2 µM; inhibition: stronger effect = higher value; nuclei count: measured here: cell number, toxicity.
Assay [4] deals with Voltage-gated potassium channel subunit beta-2 (Rattus norvegicus) (UniProt P62483). As to the kind of experiment: inhibitors of rat Kvbeta2 reductase activity – biochemical, NADPH fluorescence, primary screen (AID 622;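 active = fluorescence slope higher than the sample average by over 3 SD, cut at about -0.22 in these data, passing the limit was not always enough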;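 note: slope of raw intensity against log time taken from 70 to 1610 s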). The settings on record: recombinant KvBeta, 4-cyanobenzaldehyde reduction, at 10 µM, stronger effect = higher value.
The target is the same in assay [5]. As to the kind of experiment: enhancers of rat Kvbeta2 NADPH turnover – biochemical, NADPH fluorescence, primary screen (AID 623).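 Note: fluorescence intensity change per second fitted from 20 to 320 s.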 The settings on record: Recombinant KvBeta, NADPH fluorescence decrease slope, 10 min; at 10 µM; stronger effect = lower value.
In assay [6] the target is Muscarinic acetylcholine receptor M4 (Homo sapiens) (UniProt P08173). Put plainly: M4-linked GIRK flux change, two-sided – cell-based, HEK293 M4/GIRK, thallium flux, BTC-AM, M4 allosteric agonist project, primary screen (AID 625;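 active = fluorescence slope after compound addition differing from the mean of all tested samples at 99.7% confidence, mostly higher but some lower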;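 note: thallium influx through GIRK channels coupled to M4 in HEK293 cells with BTC-AM dye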). The settings on record: at 10 µM, actives lie on both sides. In short, it runs like this:
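Assay system: HEK293 cells with M4 receptor and GIRK channels / Controls: carbachol and DMSO controls / Schedule: 1 h dye loading, 2 min kinetic read / Technique: kinetic fluorescence with BTC-AM dye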

Assay [7] can be described thus: blockers of RIG-like receptor reporter activation – cell-based, Sendai virus stimulus, luciferase, 10K MLSCN set, TLR/RLR signaling modifier project, primary screen (AID 602276;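 active = inhibition at or above 50% at 10 µM; inactive = inhibition below 50%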;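 note: firefly luciferase from ISG56 promoter only with Renilla not read in this screen; 0% = Sendai virus plus DMSO and 100% = medium plus DMSO without virus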). The settings on record: HEK293 RL24 IRF3 luciferase reporter, at 10 µM, stronger effect = higher value. For orientation: A reporter such as luciferase makes a cellular process visible.
A short description of assay [8]: TLR3 IRF3 reporter activation blockers – cell-based, poly I:C stimulus, luciferase, 10K MLSCN set, primary screen (AID 602277;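 active = inhibition of the reporter signal at or above 50%; inactive = inhibition below 50%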). The settings on record: HEK293-TLR3 RL24 IRF3 luciferase reporter, at 10 µM, stronger effect = higher value.

The source made the active and inactive calls.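 Rule for the calls, unless noted: active = NADPH fluorescence slope more negative than the mean of all samples by about 3 SD, 99.7% confidence; inactive = the rest.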

Voltage-gated potassium channel subunit beta-2 (Rattus norvegicus), sequence (P62483 whole entry, looked up): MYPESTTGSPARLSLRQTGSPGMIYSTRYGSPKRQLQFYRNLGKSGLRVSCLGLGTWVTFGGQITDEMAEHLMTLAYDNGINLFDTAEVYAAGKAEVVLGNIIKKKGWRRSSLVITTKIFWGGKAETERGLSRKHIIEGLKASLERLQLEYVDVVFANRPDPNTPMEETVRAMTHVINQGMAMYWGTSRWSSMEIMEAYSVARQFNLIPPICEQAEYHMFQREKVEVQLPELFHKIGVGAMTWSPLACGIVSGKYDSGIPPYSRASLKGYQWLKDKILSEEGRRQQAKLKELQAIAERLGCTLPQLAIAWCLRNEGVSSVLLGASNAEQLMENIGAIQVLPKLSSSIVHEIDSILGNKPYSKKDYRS
Muscarinic acetylcholine receptor M4 (Homo sapiens), sequence (P08173 whole entry, looked up): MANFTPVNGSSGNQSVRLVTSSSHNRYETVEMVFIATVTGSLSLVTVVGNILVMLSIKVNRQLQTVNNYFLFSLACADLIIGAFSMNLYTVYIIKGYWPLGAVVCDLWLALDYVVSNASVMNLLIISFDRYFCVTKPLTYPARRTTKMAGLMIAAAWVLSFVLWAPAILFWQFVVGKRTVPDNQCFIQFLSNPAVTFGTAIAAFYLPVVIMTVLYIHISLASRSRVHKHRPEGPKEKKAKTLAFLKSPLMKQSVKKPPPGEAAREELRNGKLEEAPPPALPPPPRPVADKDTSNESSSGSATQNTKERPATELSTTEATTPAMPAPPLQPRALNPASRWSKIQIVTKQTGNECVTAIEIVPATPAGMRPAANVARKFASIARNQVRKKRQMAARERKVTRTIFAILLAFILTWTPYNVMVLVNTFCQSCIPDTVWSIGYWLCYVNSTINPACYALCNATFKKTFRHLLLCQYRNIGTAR

For orientation: inhibition means the change of the read-out against control, counted positive when it falls. Take `CCCn1c2ccccc2c2nnc(SCC(=O)Nc3ncccn3)nc21`: the cell count in assay [1] came to 696. The inhibition in assay [1] is -4.4% (inactive); in assay [3], -10.4% (inactive); in assay [7] it was 12.2% (inactive); in assay [8] it was 21.2% (inactive). Further, the inhibition of aggregation in assay [2] is -41% (inactive). Further, the nuclei count in assay [2] came out at 53.5%; in assay [3], 98.8%. Besides, the fluorescence slope is -0.551 (inactive) in assay [4] and 0.00402 (inactive) in assay [6]. Further, the NADPH fluorescence slope in assay [5] is -1.7e-05 (inactive).

On to `CCOc1cc(C(=O)NCC2CCCO2)cc(OCC)c1OCC` (stereo not drawn), for which the cell count in assay [1] was 430. Besides, the inhibition is -9.3% (inactive) in assay [1], -133% (inactive) in assay [3], 15.1% (inactive) in assay [7] and 9.52% (inactive) in assay [8]. Moreover, in assay [2], the inhibition of aggregation is -3.9% (inactive). The nuclei count in assay [2] came out at 106%; in assay [3] it was 102%. The fluorescence slope in assay [4] was -0.213 (inactive); in assay [6] it was 0.00818 (inactive). For the same molecule, the NADPH fluorescence slope in assay [5] was -3.4e-05 (inactive).

As for `CCOC(=O)N1CCC2(CC1)CC(=O)c1c(ccc3oc(C(=O)O)c(C)c13)O2`, the cell count in assay [1] is 313. Besides, the inhibition in assay [1] was -4.1% (inactive); in assay [3], -83.8% (inactive); in assay [7] it was 0.598% (inactive); in assay [8] it was 11.3% (inactive). In addition, the inhibition of aggregation in assay [2] was -17.7% (inactive). Also, the nuclei count was found to be 99% in assay [2] and 105% in assay [3]. Further, the fluorescence slope in assay [4] was -0.413 (inactive); in assay [6], 0.00564 (inactive). Besides, the NADPH fluorescence slope in assay [5] was -1.7e-05 (inactive).

On to `O=C(c1cc(-c2cccs2)on1)N1CCc2ccccc2C1`, for which the cell count in assay [1] was found to be 490. Further, the inhibition in assay [1] is -4.5% (inactive); in assay [3], -28.9% (inactive); in assay [7], 4.86% (inactive); in assay [8], -18.5% (inactive). For the same molecule, the inhibition of aggregation in assay [2] was -23.8% (inactive). The values for the nuclei count in assay [2] and in assay [3] were 106% and 96.8%, respectively. Also, the fluorescence slope in assay [4] is -0.441 (inactive); in assay [6] it was 0.00464 (inactive). For the same molecule, in assay [5], the NADPH fluorescence slope is -4.4e-06 (inactive).

Consider `COc1ccc(CC(=O)OCC(=O)NC(=O)NC2CCCCC2)cc1`, for which, in assay [1], the cell count was 505. The inhibition is -13.7% (inactive) in assay [1], -5.5% (inactive) in assay [3], 9.64% (inactive) in assay [7] and 15.4% (inactive) in assay [8]. For the same molecule, in assay [2], the inhibition of aggregation was -0.9% (inactive). Besides, the nuclei count in assay [2] is 80.9%; in assay [3], 121%. Further, the fluorescence slope is -0.509 (inactive) in assay [4] and 0.00502 (inactive) in assay [6]. Besides, in assay [5], the NADPH fluorescence slope is 4.4e-05 (inactive).

As for `CCCOc1ccc(/C(O)=C2/C(=O)C(=O)N(CCCOC)C2c2ccncc2)cc1` (stereo not drawn), the cell count in assay [1] is 593. For the same molecule, the inhibition in assay [1] was 5.8% (inactive); in assay [3] it was 1.9% (inactive); in assay [7], 13.1% (inactive); in assay [8], 2.66% (inactive). The inhibition of aggregation in assay [2] was 4% (inactive). Also, the nuclei count in assay [2] is 97.6%; in assay [3], 108%. In addition, the fluorescence slope in assay [4] was -0.29 (inactive); in assay [6], 0.00606 (inactive). In addition, the NADPH fluorescence slope in assay [5] was -6.1e-05 (inactive).

In the case of `CCC(=O)N1CCc2cc(Br)cc(S(=O)(=O)C3(C(=O)OC)CC3)c21`, in assay [1], the cell count amounted to 469. Further, the inhibition in assay [1] is 2.5% (inactive); in assay [3], 3.4% (inactive); in assay [7], 17% (inactive); in assay [8], 18% (inactive). Further, the inhibition of aggregation in assay [2] was -5.1% (inactive). For the same molecule, the nuclei count in assay [2] stood at 98.8%; in assay [3], 97.1%. In addition, the fluorescence slope is -0.554 (inactive) in assay [4] and 0.00618 (inactive) in assay [6]. In addition, the NADPH fluorescence slope in assay [5] is -3.7e-05 (inactive).

For the molecule `CCOC(=O)c1cnc(-n2nc(C)cc2C)nc1NC(C)c1ccccc1` (stereo not drawn), the cell count in assay [1] amounted to 605. Also, the inhibition in assay [1] is -9.5% (inactive); in assay [3], 13.2% (inactive); in assay [7], 8.07% (inactive); in assay [8], 0.674% (inactive). The inhibition of aggregation in assay [2] is 8.7% (inactive). Besides, the nuclei count in assay [2] was determined as 94.4%; in assay [3], 93.5%. The results for the fluorescence slope in assay [4] and in assay [6] were -0.57 (inactive) and 0.00529 (inactive), respectively. Besides, the NADPH fluorescence slope in assay [5] is -9.1e-05 (inactive).

`Cn1c2c(c(=O)n(C)c1=O)CN(CCCN1CCOCC1)CN2`: the cell count in assay [1] was 541. In addition, the inhibition in assay [1] is -5% (inactive); in assay [3], 41.5% (inactive); in assay [7] it was 8.17% (inactive); in assay [8] it was 16.9% (inactive). Further, the inhibition of aggregation in assay [2] was 9.8% (inactive). Further, the nuclei count came out at 115% in assay [2] and 90.5% in assay [3]. In addition, the results for the fluorescence slope in assay [4] and in assay [6] were -0.595 (inactive) and 0.00524 (inactive), respectively. In addition, the NADPH fluorescence slope in assay [5] was 2.4e-05 (inactive).

As to `CCS(=O)(=O)N1CCC(C(=O)N2CCOCC2)CC1`, the cell count in assay [1] was found to be 647. Also, the inhibition in assay [1] is -7.3% (inactive); in assay [3] it was 27.5% (inactive); in assay [7] it was 12.1% (inactive); in assay [8] it was 15.7% (inactive). The inhibition of aggregation in assay [2] was -7% (inactive). In addition, the nuclei count in assay [2] was 95.7%; in assay [3], 94.4%. Moreover, the fluorescence slope is -0.574 (inactive) in assay [4] and 0.00531 (inactive) in assay [6]. Besides, the NADPH fluorescence slope in assay [5] was -2.5e-05 (inactive).

As to `COC(=O)c1cnn2c(C(F)(F)F)cc(-c3ccco3)nc12`, the cell count in assay [1] turned out to be 246. Also, the inhibition in assay [1] was 0.2% (inactive); in assay [3], 42.4% (inactive); in assay [7], 8.92% (inactive); in assay [8], 9.22% (inactive). Besides, the inhibition of aggregation in assay [2] was 38.2% (inactive). Moreover, the nuclei count in assay [2] was determined as 75.8%; in assay [3], 72.5%. The fluorescence slope in assay [4] is -0.276 (inactive); in assay [6] it was 0.00336 (inactive). In addition, the NADPH fluorescence slope in assay [5] was -8.1e-06 (inactive).

Consider `COCCNc1nc(SCC(=O)N2CCN(c3ccccc3)CC2)nc2ccccc12`, for which the cell count in assay [1] was found to be 462. Also, the inhibition in assay [1] was 4.1% (inactive); in assay [3], -188% (inactive); in assay [7], -2.13% (inactive); in assay [8], 8.34% (inactive). Further, the inhibition of aggregation in assay [2] is -53.8% (inactive). The results for the nuclei count in assay [2] and in assay [3] were 70.8% and 105%, respectively. Also, the fluorescence slope in assay [4] is -0.395 (inactive); in assay [6], 0.0054 (inactive). Also, the NADPH fluorescence slope in assay [5] was 4.2e-05 (inactive).

`Cc1ccc(-n2nc(-c3cccs3)cc2C(=O)NCC2CCCO2)c(C)c1` (stereo not drawn): the cell count in assay [1] amounted to 490. Further, the inhibition is -1.7% (inactive) in assay [1], -9.6% (inactive) in assay [3], 7.58% (inactive) in assay [7] and 20.7% (inactive) in assay [8]. For the same molecule, the inhibition of aggregation in assay [2] was -12.1% (inactive). Besides, the nuclei count was 15.1% in assay [2] and 110% in assay [3]. For the same molecule, the values for the fluorescence slope in assay [4] and in assay [6] were -0.405 (inactive) and 0.00713 (inactive), respectively. Besides, in assay [5], the NADPH fluorescence slope was -8.6e-05 (inactive).
